As a reminder, the IC50 is the concentration at which inhibition is half-maximal. High values mean a need for much substance, low ones inhibition by little substance. By inhibition is commonly meant the percentage by which the read-out fell short of the control. Low values mean a response near the control, high ones a response far below the control.

≈ marks a conversion by molar mass, not a printed value.

IC50 and inhibition data for 15 molecules are collected here from ChEMBL document CHEMBL1142785, “Synthesis of novel curcumin mimics with asymmetrical units and their anti-angiogenic activity” (Bioorg Med Chem Lett, 2005).

For assay [1], the system named is HUVEC. The assay is described as follows: Inhibitory concentration against human umbilical vein endothelial cells(HUVEC) growth. In kind it is functional, cell-based. Put shortly:
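Human umbilical vein endothelial cell (HUVEC) proliferation assay; IC50 derived by nonlinear regression.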

Assay [2] deals with HUVEC. The experiment in a line: Percentage tube formation inhibition against human umbilical vein endothelial cells(HUVEC) at a concentration of 5 ug/mL. In kind it is functional. Put shortly:
(§1)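 HUVEC tube formation with test agent at 10, 5 or 2.5 µg/mL; total tube length per field quantified by image analysis and expressed as a percentage of the untreated control.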

Assay [3] concerns B16. The assay is described as follows: Inhibitory concentration for cytotoxic activity against B16 cell line. The format is functional, cell-based. The note with it: Mus musculus. Put shortly:
(§2)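 […] cytotoxicity measured by MTT assay on B16, Vero, U87 and SiHa cells, run alongside HUVEC for selectivity comparison.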

The nature of assay [4]: Inhibitory concentration for cytotoxic activity against U87 cell line. The note with it: Homo sapiens, U-87 MG. In kind it is functional, cell-based, U-87MG ATCC. Put shortly: as §2
Assay [5] has as its system SiHa. The assay is described as follows: Inhibitory concentration for cytotoxic activity against SiHa cell line. The note with it: Homo sapiens. The format is functional, cell-based. The gist of the method: as §2
In assay [6] the test system is HUVEC. The assay is described as follows: Percentage tube formation inhibition against human umbilical vein endothelial cells(HUVEC) at a concentration of 10 ug/mL. The format is functional. Put shortly:
as §1

Assay [7] has as its system HUVEC. The assay is described as follows: Percentage tube formation inhibition against human umbilical vein endothelial cells(HUVEC) at a concentration of 2.5 ug/mL. The format is functional. Put shortly:
as §1

Assay [8] deals with Vero. The assay is described as follows: Inhibitory concentration for cytotoxic activity against Vero cell line. The note with it: Chlorocebus sabaeus. In kind it is functional, cell-based. The gist of the method: as §2

On to `COc1cc(/C=C/C(=O)c2cccc(NC(=O)c3cccs3)c2)ccc1O`, for which the IC50 was determined as 0.38 µg/mL (≈ 1 µM) in assay [1]; 6.93 µg/mL (≈ 18.3 µM) in assay [3]; 14.7 µg/mL (≈ 38.7 µM) in assay [4]; 6.57 µg/mL (≈ 17.3 µM) in assay [5]; 3.98 µg/mL (≈ 10.5 µM) in assay [8]. In assay [2], this molecule yielded an inhibition at 5 µg/mL of 80%. For the same molecule, 10 µg/mL produced 90% inhibition in assay [6]. In assay [7], the inhibition at 2.5 µg/mL was found to be 71%.
Take `COC(=O)C(=O)Nc1cccc(C(=O)/C=C/c2ccc(O)c(OC)c2)c1`: the IC50 in assay [1] was 1.5 µg/mL (≈ 4.22 µM); in assay [3] it was 4.41 µg/mL (≈ 12.4 µM); in assay [4], 12.2 µg/mL (≈ 34.4 µM); in assay [5] it was 7.71 µg/mL (≈ 21.7 µM); in assay [8], 3.55 µg/mL (≈ 9.99 µM). Besides, in assay [2], at 5 µg/mL the inhibition was 20%. In assay [6], this molecule registered an inhibition at 10 µg/mL of 43%.
For `COc1cc(/C=C/C(=O)c2cccc(NC(C)=O)c2)ccc1O`, the IC50 in assay [1] is 7.06 µg/mL (≈ 22.7 µM); in assay [3], 3.62 µg/mL (≈ 11.6 µM); in assay [4], above 50 µg/mL; in assay [5] it was 15.8 µg/mL (≈ 50.6 µM); in assay [8], 14.5 µg/mL (≈ 46.5 µM). Testing at 5 µg/mL in assay [2] gave an inhibition of 15%. Moreover, in assay [6], the inhibition at 10 µg/mL stood at 32%.
For the molecule `COc1cc(/C=C/C(=O)c2cccc(NC(=O)c3cc(Cl)cc(Cl)c3)c2)ccc1O`, the half-inhibitory concentration (IC50) in assay [1] is 0.75 µg/mL (≈ 1.7 µM); in assay [3], 4.83 µg/mL (≈ 10.9 µM); in assay [4] it was above 50 µg/mL; in assay [5], 17.7 µg/mL (≈ 40 µM); in assay [8] it was above 50 µg/mL. The same molecule had an inhibition at 5 µg/mL in assay [2] of 51%. The molecule further had an inhibition at 10 µg/mL in assay [6] of 58%. Also, in assay [7], the inhibition at 2.5 µg/mL amounted to 15%.
Take `COc1cc(/C=C/C(=O)c2cccc(NC(=O)C(C)C)c2)ccc1O`: the IC50 in assay [1] was 1.44 µg/mL (≈ 4.24 µM); in assay [3], 1.09 µg/mL (≈ 3.21 µM); in assay [4] it was 8.31 µg/mL (≈ 24.5 µM); in assay [5], 5.96 µg/mL (≈ 17.6 µM); in assay [8] it was 3.47 µg/mL (≈ 10.2 µM). In assay [2], this molecule showed an inhibition at 5 µg/mL of 51%. In assay [6], this molecule gave an inhibition at 10 µg/mL of 56%. In assay [7], this molecule yielded an inhibition at 2.5 µg/mL of 11%.
Turning to `COc1cc(/C=C/C(=O)c2cccc(NC(=O)c3ccc(Cl)c(Cl)c3)c2)ccc1O`, the half-maximal inhibitory concentration (IC50) in assay [1] was 2.97 µg/mL (≈ 6.71 µM); in assay [3], 3.88 µg/mL (≈ 8.77 µM); in assay [4], 29.5 µg/mL (≈ 66.6 µM); in assay [5] it was 25.3 µg/mL (≈ 57.2 µM); in assay [8], above 50 µg/mL. In addition, the inhibition at 5 µg/mL in assay [2] worked out at 5%. For the same molecule, the inhibition at 10 µg/mL in assay [6] is 45%.
`COc1cc(/C=C/C(=O)CC(=O)/C=C/c2ccc(O)c(OC)c2)ccc1O` [CURCUMIN] showed an IC50 in assay [1] of 10.8 µg/mL (≈ 29.4 µM).
`COc1cc(/C=C/C(=O)c2cccc(N)c2)ccc1O`: the IC50 was determined as 2.87 µg/mL (≈ 10.7 µM) in assay [1]; 11.5 µg/mL (≈ 42.6 µM) in assay [3]; 7.71 µg/mL (≈ 28.6 µM) in assay [4]; 12.3 µg/mL (≈ 45.8 µM) in assay [5]; 6.02 µg/mL (≈ 22.4 µM) in assay [8]. The molecule also displayed an inhibition at 5 µg/mL in assay [2] of 50%. The same molecule gave an inhibition at 10 µg/mL in assay [6] of 90%. This molecule registered an inhibition at 2.5 µg/mL in assay [7] of 20%.
Turning to `COc1cc(/C=C/C(=O)c2cccc(NC(=O)c3c(Cl)cccc3Cl)c2)ccc1O`, the IC50 in assay [1] was 0.46 µg/mL (≈ 1.04 µM); in assay [3] it was 1.58 µg/mL (≈ 3.57 µM); in assay [4], 17.8 µg/mL (≈ 40.3 µM); in assay [5], 3.56 µg/mL (≈ 8.05 µM); in assay [8], 2.48 µg/mL (≈ 5.61 µM). Also, the inhibition at 5 µg/mL in assay [2] was 88%. Also, in assay [6], the inhibition at 10 µg/mL is 99%. This molecule registered an inhibition at 2.5 µg/mL in assay [7] of 53%.
For `CCCC(=O)Nc1cccc(C(=O)/C=C/c2ccc(O)c(OC)c2)c1`, the half-inhibitory concentration (IC50) in assay [1] is 1.27 µg/mL (≈ 3.74 µM); in assay [3] it was 1.43 µg/mL (≈ 4.21 µM); in assay [4] it was 5.56 µg/mL (≈ 16.4 µM); in assay [5], 3.94 µg/mL (≈ 11.6 µM); in assay [8], 2.04 µg/mL (≈ 6.01 µM). Besides, at 5 µg/mL the inhibition in assay [2] was 57%. Also, the inhibition at 10 µg/mL in assay [6] came out at 87%. In assay [7], the inhibition at 2.5 µg/mL stood at 40%.
`COc1cc(/C=C/C(=O)c2cccc(NC(=O)c3ccco3)c2)ccc1O`: the IC50 in assay [1] was 0.38 µg/mL (≈ 1.05 µM); in assay [3] it was 5.46 µg/mL (≈ 15 µM); in assay [4], 6.65 µg/mL (≈ 18.3 µM); in assay [5], 0.76 µg/mL (≈ 2.09 µM); in assay [8] it was 3.11 µg/mL (≈ 8.56 µM). The molecule further registered an inhibition at 5 µg/mL in assay [2] of 82%. The same molecule yielded an inhibition at 10 µg/mL in assay [6] of 100%. 2.5 µg/mL produced 61% inhibition in assay [7].
`COc1cc(/C=C/C(=O)c2cccc(NC(=O)c3ccc(Cl)cc3)c2)ccc1O`: the IC50 in assay [1] was 0.76 µg/mL (≈ 1.86 µM); in assay [3], 0.59 µg/mL (≈ 1.45 µM); in assay [4], above 50 µg/mL; in assay [5], 2.3 µg/mL (≈ 5.64 µM); in assay [8], 3.82 µg/mL (≈ 9.37 µM). The inhibition at 5 µg/mL in assay [2] came out at 42%. The molecule also had an inhibition at 10 µg/mL in assay [6] of 66%.
Consider `CCOC(=O)C(=O)Nc1cccc(C(=O)/C=C/c2ccc(O)c(OC)c2)c1`, for which the half-maximal inhibitory concentration (IC50) in assay [1] was 13.3 µg/mL (≈ 36 µM); in assay [3], 7.03 µg/mL (≈ 19 µM); in assay [4], above 50 µg/mL; in assay [5], above 50 µg/mL; in assay [8], above 50 µg/mL. In assay [2], the inhibition at 5 µg/mL turned out to be 45%. Further, the inhibition at 10 µg/mL in assay [6] came to 66%.
With `COc1cc(/C=C/C(=O)c2cccc(NC(=O)c3ccc(Cl)cc3Cl)c2)ccc1O`, the IC50 in assay [1] was 0.4 µg/mL (≈ 0.904 µM); in assay [3], 12.8 µg/mL (≈ 29 µM); in assay [4] it was above 50 µg/mL; in assay [5], 34.4 µg/mL (≈ 77.8 µM); in assay [8] it was 27.2 µg/mL (≈ 61.5 µM). The molecule further had an inhibition at 5 µg/mL in assay [2] of 51%. Besides, at 10 µg/mL the inhibition in assay [6] was 70%. Besides, testing at 2.5 µg/mL in assay [7] gave an inhibition of 29%.
In the case of `COc1cc(/C=C/C(=O)c2cccc(NC(=O)c3ccccc3)c2)ccc1O`, the IC50 in assay [1] was determined as 0.37 µg/mL (≈ 0.991 µM); in assay [3], 0.82 µg/mL (≈ 2.2 µM); in assay [4] it was 8.82 µg/mL (≈ 23.6 µM); in assay [5] it was 4.57 µg/mL (≈ 12.2 µM); in assay [8], 3.47 µg/mL (≈ 9.29 µM). The inhibition at 5 µg/mL in assay [2] is 48%. The inhibition at 10 µg/mL in assay [6] came out at 69%.
